The values that follow come from ChEMBL document CHEMBL1134642, “Dicationic bis(9-methylphenazine-1-carboxamides): relationships between biological activity and linker chain structure for a series of potent topoisomerase targeted anticancer drugs” (J Med Chem, 2001).

The structures appear in SMILES notation.

Assay [1] is described as follows: Concentration of the drug to reduce cell number to 50% of controls in AuxB1 cell line. The class given is functional, cell-based.
A further assay deals with D3F. The assay is described as follows: Concentration of the drug to reduce cell number to 50% of controls in D3F cell line. The class given is functional, cell-based.
The test system of assay [2] is HT-29. The assay is described as follows: Inhibitory concentration required to reduce cell growth to 50% of control cultures in the HT-29 human cell line. The class given is functional.
The subject of assay [3] is HT-29. The experiment in a line: Inhibitory concentration of the drug resulting in inhibition of cell growth to 50% of controls in HT-29 (human colon). The format is functional, cell-based.
The nature of assay [4]: Inhibitory concentration required to reduce cell number to 50% of control cultures in JLc(Jurkat human leukemia). The class given is functional. Summed up:
(§1)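 Murine P388 leukemia, Lewis lung carcinoma (LL), and human Jurkat leukemia (JLC) cells, plus amsacrine- and doxorubicin-resistant Jurkat derivatives (JLA, JLD), were grown with drug. Seeding per well was 4.5×10^3 (P388), 10^3 (LL) and 3.75×10^3 (Jurkat). Exposure was 3 days (P388) or 4 days (others). Growth was read by [3H]TdR uptake (P388) or sulforhodamine assay. IC50 is the drug concentration (nM) halving cell number versus controls. Ratios are JLA/JLC and JLD/JLC IC50. Independent assays were run in duplicate.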

In assay [5] the test system is Lewis lung carcinoma cell line. The assay is described as follows: Inhibitory concentration required to reduce cell number to 50% of control cultures in LL (Lewis lung carcinoma cell line). Particulars: Mus musculus. The class given is functional, cell-based. Summed up:
as §1

The next assay concerns MOLT-4. The experiment in a line: Inhibitory concentration of the drug resulting in inhibition of cell growth to 50% of controls in MOLT-4 (human leukemia). The class given is functional, cell-based.
The next assay deals with MCF7. The experiment in a line: Inhibitory concentration required to reduce cell growth to 50% of control cultures in the MCF-7 human cell line. The class given is functional.
Assay [6] can be described thus: Inhibitory concentration required to reduce cell growth to 50% of control cultures in the NCI-ADR human cell line. The format is functional. Conditions: NCI/ADR-RES.
The test system of the next assay is SK-OV-3. The assay is described as follows: Inhibitory concentration required to reduce cell growth to 50% of control cultures in the SKOV3 human cell line. The class given is functional.
A further assay concerns U-937. The assay is described as follows: Inhibitory concentration of the drug resulting in inhibition of cell growth to 50% of controls in U937 (human leukemia). The format is functional, cell-based.
In another assay the test system is Whole cell line panel. The assay is described as follows: Average GI50 value for the drug over the whole cell line panel. The class given is functional.
A short description of assay [7]: Ratio of IC50 values obtained from D3F-C10 and D3F cell lines. The class given is functional.
A short description of assay [8]: Ratio of IC50 values obtained from Jurkat lines, (JLa /JLc). The class given is functional, Homo sapiens. The method, boiled down: as §1
Assay [9] in a line: Ratio of IC50 values obtained from Jurkat lines, (JLd /JLc). The format is functional, Homo sapiens. The method, boiled down: as §1
The next assay deals with CAKI-1. The experiment in a line: Inhibitory concentration required to reduce cell growth to 50% of control cultures in the CAK1 human cell line. The format is functional.
The test system of a further assay is HCT-116. The experiment in a line: Inhibitory concentration required to reduce cell growth to 50% of control cultures in the HTC116 human cell line. The format is functional.
Assay [10] is described as follows: Ratio of IC50 values obtained from CHrC5 and AuxB1 cell lines. The class given is functional.

On to `Cc1cccc2nc3cccc(C(=O)NCCCN(C)CCCNC(=O)c4cccc5nc6cccc(C)c6nc45)c3nc12`, for which the IC50 in assay [1] was determined as 0.57 nM; in the assay with D3F, 2.9 nM; in the assay on HT-29 [3] it was 1.5 nM; in assay [4], 5.6 nM; in [5], 3.3 nM; in the assay on MOLT-4 it was 0.35 nM. This compound also had an IC50 in the assay with U-937 of 6.9 nM. Besides, the GI50 in the assay with HT-29 [2] is under 10 nM; in the assay with MCF7, under 10 nM; in assay [6] it was 19 nM; in the assay on SK-OV-3, 220 nM; in the assay on Whole cell line panel it was 20 nM; with CAKI-1, under 10 nM. The same compound displayed a GI50 with HCT-116 of under 10 nM. The Ratio amounted to 0.57 in assay [7], 0.6 in assay [8], 0.6 in assay [9] and 31.3 in [10].
